Data published in ChEMBL document CHEMBL5532760, “Synergy between the clavanins as a weapon against multidrug-resistant Enterobacter cloacae” (2024).
Converted amounts (≈) assume the structure as drawn. “And” between values parts separate entries of the source, which are not always exact repeats. Equal entries are not always repeated. Where a SMILES comes first, the peptide text is derived from it. [ ]: non-standard residue; d: D form. Dopa = N[C@@H](Cc1ccc(O)c(O)c1)C(=O)O

Experiments:
Enterobacter cloacae [1] = assay: Antibacterial activity against Enterobacter cloacae 0136 at pH 5.5 incubated for 18 to 20 hrs by broth microdilution method; assay type: functional; conditions: time 18-20 hrs
How it was run: (§1)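 E. cloacae AR#0136 grown at 37 °C with shaking at 234 rpm to mid-log (OD600 0.4–0.6) in MHB. For pH 5.5 the medium was adjusted with 0.1 M HCl before autoclaving; the pH 7.4 medium was not adjusted. Peptides were twofold serially diluted; final inoculum 5×10^5 CFU/mL; 37 °C for 18–20 h. MIC taken as the lowest concentration with no visible growth.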

Enterobacter cloacae [2] = assay: Antibacterial activity against Enterobacter cloacae 0136 at pH 7.4 incubated for 18 to 20 hrs by broth microdilution method; assay type: functional; conditions: time 18-20 hrs; how it was run: as §1

H-GIGKFLHSAKKFGKAFVGEIMNS-NH2
MIC (Enterobacter cloacae [1]): 4 µM and 4.9 µg/mL | MIC (Enterobacter cloacae [2]): 4 µM and 4.9 µg/mL

CC[C@H](C)[C@H](NC(=O)[C@H](CCCCN)NC(=O)CNC(=O)[C@H](CC(C)C)NC(=O)[C@H](CC(C)C)NC(=O)[C@H](Cc1cnc[nH]1)NC(=O)[C@H](Cc1ccccc1)NC(=O)[C@@H](N)C(C)C)C(=O)N[C@H](C(=O)N[C@@H](Cc1cnc[nH]1)C(=O)N[C@@H](Cc1cnc[nH]1)C(=O)N[C@H](C(=O)NCC(=O)N[C@@H](CC(N)=O)C(=O)N[C@@H](Cc1ccccc1)C(=O)N[C@H](C(=O)N[C@@H](Cc1ccc(O)c(O)c1)C(=O)NCC(=O)N[C@@H](Cc1ccccc1)C(=O)N[C@@H](CO)C(=O)N[C@@H](Cc1cnc[nH]1)C(=O)N[C@H](C(=O)N[C@@H](Cc1ccccc1)C(=O)O)C(C)C)C(C)C)C(C)C)[C@@H](C)CC
MIC (Enterobacter cloacae [1]): 46 µg/mL (≈ 17.1 µM) | MIC (Enterobacter cloacae [2]): > 128 µM and 372 µg/mL

H-VFQFLGRIIHHVGNFVHGFSHVF-NH2
MIC (Enterobacter cloacae [1]): 128 µM and 344 µg/mL | MIC (Enterobacter cloacae [2]): > 128 µM and 344 µg/mL

CC[C@H](C)[C@H](NC(=O)[C@H](CCCNC(=N)N)NC(=O)CNC(=O)[C@H](CC(C)C)NC(=O)[C@H](CC(C)C)NC(=O)[C@H](CCCCN)NC(=O)[C@H](Cc1ccccc1)NC(=O)[C@H](C)N)C(=O)N[C@H](C(=O)N[C@@H](Cc1cnc[nH]1)C(=O)N[C@@H](Cc1cnc[nH]1)C(=O)N[C@H](C(=O)NCC(=O)N[C@@H](CC(N)=O)C(=O)N[C@@H](Cc1ccccc1)C(=O)N[C@H](C(=O)N[C@@H](Cc1ccc(O)c(O)c1)C(=O)NCC(=O)N[C@@H](Cc1ccccc1)C(=O)N[C@@H](CO)C(=O)N[C@@H](Cc1cnc[nH]1)C(=O)N[C@H](C(=O)N[C@@H](Cc1ccccc1)C(=O)O)C(C)C)C(C)C)C(C)C)[C@@H](C)CC (H-AFKLLGRIIHHVGNFV[Dopa]GFSHVF-OH)
MIC (Enterobacter cloacae [1]): 8 µM and 23 µg/mL | MIC (Enterobacter cloacae [2]): > 128 µM and 371 µg/mL

H-FLRFIGSVIHGIGHLVHHIGVAL-NH2
MIC (Enterobacter cloacae [1]): 11 µg/mL | MIC (Enterobacter cloacae [2]): 348 µg/mL

H-VFQFLGKIIHHVGNFVHGFSHVF-NH2
MIC (Enterobacter cloacae [1]): > 128 µM and 341 µg/mL | MIC (Enterobacter cloacae [2]): > 128 µM and 341 µg/mL

H-LFKLLGKIIHHVGNFVHGFSHVF-NH2
MIC (Enterobacter cloacae [1]): 8 µM and 23 µg/mL | MIC (Enterobacter cloacae [2]): > 128 µM and 368 µg/mL
